This passage reports Ki and IC50 results from ChEMBL document CHEMBL1131013, “Synthesis and evaluation of analogues of the partial agonist 6-(propyloxy)-4-(methoxymethyl)-beta-carboline-3-carboxylic acid ethyl ester (6-PBC) and the full agonist 6-(benzyloxy)-4-(methoxymethyl)-beta-carboline-3-carboxylic acid ethyl ester (Zk 93423) at wild type and recombinant GABAA receptors” (J Med Chem, 1998).

In assay [1] the target is GABA-A receptor; alpha-6/beta-3/gamma-2 (Homo sapiens, UniProt P18507+P28472+Q16445). Nature of the assay: Binding affinity measured using LtK- cell membranes expressing Gamma-aminobutyric acid A receptor alpha-6-beta-3-gamma-2. Put shortly: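 Ltk- cells expressing human α6β3γ2, scraped into PBS and resuspended in 10 mM KH2PO4/100 mM KCl pH 7.4. 1 h at 4 °C to equilibrium, filtration, scintillation counting.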
Sequence of GABA-A receptor; alpha-6/beta-3/gamma-2 (Q16445 whole entry, one chain of several): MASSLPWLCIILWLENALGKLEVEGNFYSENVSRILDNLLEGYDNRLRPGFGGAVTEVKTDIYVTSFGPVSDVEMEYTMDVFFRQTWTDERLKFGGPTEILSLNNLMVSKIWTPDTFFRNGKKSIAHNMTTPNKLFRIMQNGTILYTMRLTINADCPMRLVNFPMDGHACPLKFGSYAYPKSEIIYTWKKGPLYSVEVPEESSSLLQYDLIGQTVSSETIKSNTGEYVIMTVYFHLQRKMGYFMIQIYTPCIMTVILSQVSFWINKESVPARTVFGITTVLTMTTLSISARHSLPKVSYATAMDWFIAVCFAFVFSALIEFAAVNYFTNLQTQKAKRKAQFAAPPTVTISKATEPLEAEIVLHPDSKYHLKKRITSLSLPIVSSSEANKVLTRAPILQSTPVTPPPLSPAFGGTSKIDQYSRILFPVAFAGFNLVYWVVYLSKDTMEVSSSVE

The target of assay [2] is GABA-A receptor; anion channel. Nature of the assay: Displacement of [3H]flunitrazepam from GABA-A Benzodiazepine receptor of rat brain cortical membranes. It is filed as cell membranes, Membrane. Put shortly:
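Rat cerebral cortex homogenized in 50 mM Tris-citrate, pH 7.4, and washed by centrifugation (20000g). […] Nonspecific binding with 10 μM Ro15-1788. Ended by vacuum filtration. IC50 estimated from at least six inhibitor concentrations; mean ± SEM of at least three determinations.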

The target of assay [3] is T1, GABA-A receptor; alpha-5/beta-3/gamma-2 (Homo sapiens, UniProt P18507+P28472+P31644).
T1 sequence (P18507 whole entry): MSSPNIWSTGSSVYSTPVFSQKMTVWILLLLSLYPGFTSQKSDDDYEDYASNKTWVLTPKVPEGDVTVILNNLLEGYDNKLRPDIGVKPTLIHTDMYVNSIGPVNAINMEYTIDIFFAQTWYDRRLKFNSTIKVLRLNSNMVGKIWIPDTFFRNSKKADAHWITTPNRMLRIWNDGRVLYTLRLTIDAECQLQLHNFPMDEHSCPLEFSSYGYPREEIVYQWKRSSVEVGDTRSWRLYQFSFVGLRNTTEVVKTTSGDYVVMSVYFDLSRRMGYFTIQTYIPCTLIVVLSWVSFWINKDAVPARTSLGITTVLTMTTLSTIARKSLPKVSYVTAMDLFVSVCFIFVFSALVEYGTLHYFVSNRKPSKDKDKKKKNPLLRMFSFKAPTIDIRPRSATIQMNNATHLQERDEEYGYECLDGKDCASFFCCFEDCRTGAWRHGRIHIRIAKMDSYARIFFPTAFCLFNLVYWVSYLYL
T1 sequence (P28472 whole entry): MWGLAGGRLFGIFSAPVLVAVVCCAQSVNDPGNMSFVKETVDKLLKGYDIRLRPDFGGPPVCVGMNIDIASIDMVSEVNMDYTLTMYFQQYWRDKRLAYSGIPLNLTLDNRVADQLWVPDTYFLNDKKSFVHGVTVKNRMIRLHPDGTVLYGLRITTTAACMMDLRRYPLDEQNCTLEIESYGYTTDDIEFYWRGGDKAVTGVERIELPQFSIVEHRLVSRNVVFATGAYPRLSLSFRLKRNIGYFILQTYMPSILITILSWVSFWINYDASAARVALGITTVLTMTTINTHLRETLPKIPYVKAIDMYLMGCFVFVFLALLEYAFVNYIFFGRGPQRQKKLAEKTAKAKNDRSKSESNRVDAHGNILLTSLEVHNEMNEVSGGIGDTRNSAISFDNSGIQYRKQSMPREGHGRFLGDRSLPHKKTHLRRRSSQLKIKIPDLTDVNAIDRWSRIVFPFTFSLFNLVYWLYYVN
T1 sequence (P31644 whole entry): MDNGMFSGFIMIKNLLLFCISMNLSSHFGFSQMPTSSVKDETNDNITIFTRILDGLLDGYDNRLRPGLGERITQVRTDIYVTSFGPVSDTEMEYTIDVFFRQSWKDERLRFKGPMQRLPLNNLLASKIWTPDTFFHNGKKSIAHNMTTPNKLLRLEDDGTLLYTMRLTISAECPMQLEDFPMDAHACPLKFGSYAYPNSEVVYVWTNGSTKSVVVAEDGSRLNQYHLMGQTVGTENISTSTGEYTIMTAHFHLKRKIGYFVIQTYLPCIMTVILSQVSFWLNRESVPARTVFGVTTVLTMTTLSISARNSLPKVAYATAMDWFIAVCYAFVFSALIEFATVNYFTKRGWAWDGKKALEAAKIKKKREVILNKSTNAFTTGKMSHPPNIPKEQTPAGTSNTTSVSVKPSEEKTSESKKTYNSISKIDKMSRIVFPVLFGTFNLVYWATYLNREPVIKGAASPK
As to the kind of experiment: Binding affinity measured using LtK- cell membranes expressing Gamma-aminobutyric acid A receptor alpha-5-beta-3-gamma-2.

Assay [4] deals with T2, GABA-A receptor; alpha-3/beta-3/gamma-2 (Homo sapiens, UniProt P18507+P28472+P34903).
T2 sequence (P18507 whole entry): T1 sequence (P18507 whole entry)
T2 sequence (P28472 whole entry): T1 sequence (P28472 whole entry)
T2 sequence (P34903 whole entry): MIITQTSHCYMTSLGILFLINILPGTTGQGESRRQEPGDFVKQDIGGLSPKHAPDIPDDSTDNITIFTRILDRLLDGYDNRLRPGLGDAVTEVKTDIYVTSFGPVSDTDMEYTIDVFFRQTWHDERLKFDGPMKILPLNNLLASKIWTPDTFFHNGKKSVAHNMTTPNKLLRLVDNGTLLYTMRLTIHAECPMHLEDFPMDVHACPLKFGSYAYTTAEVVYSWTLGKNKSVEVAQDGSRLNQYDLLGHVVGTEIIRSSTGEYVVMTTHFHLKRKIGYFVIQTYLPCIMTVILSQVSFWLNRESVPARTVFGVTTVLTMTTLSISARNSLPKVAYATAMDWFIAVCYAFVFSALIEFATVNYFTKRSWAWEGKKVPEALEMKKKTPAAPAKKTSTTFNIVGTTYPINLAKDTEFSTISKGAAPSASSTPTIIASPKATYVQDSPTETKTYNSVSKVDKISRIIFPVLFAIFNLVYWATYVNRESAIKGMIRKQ
Nature of the assay: Binding affinity measured using LtK- cell membranes expressing GABA alpha-3-beta-3-gamma-2 receptor.

Assay [5] deals with T3, GABA-A receptor; alpha-1/beta-3/gamma-2 (Homo sapiens, UniProt P14867+P18507+P28472).
T3 sequence (P14867 whole entry): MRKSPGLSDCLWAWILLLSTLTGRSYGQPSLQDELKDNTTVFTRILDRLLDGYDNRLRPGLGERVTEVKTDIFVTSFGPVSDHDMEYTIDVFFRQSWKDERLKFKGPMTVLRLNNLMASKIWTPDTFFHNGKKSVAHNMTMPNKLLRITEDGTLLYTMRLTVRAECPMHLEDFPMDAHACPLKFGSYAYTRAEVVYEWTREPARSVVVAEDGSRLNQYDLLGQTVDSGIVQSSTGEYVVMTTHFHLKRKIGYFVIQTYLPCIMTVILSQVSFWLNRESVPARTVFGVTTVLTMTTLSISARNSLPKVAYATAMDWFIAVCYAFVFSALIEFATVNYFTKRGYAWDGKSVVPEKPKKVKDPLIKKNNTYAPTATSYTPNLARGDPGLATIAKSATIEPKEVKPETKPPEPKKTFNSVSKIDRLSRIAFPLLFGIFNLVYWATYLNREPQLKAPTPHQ
T3 sequence (P18507 whole entry): T1 sequence (P18507 whole entry)
T3 sequence (P28472 whole entry): T1 sequence (P28472 whole entry)
Nature of the assay: Binding affinity measured using LtK- cell membranes expressing GABA alpha-1-beta-3-gamma-2 receptor.

The target of assay [6] is T4, GABA-A receptor; alpha-2/beta-3/gamma-2 (Homo sapiens, UniProt P18507+P28472+P47869).
T4 sequence (P18507 whole entry): T1 sequence (P18507 whole entry)
T4 sequence (P28472 whole entry): T1 sequence (P28472 whole entry)
T4 sequence (P47869 whole entry): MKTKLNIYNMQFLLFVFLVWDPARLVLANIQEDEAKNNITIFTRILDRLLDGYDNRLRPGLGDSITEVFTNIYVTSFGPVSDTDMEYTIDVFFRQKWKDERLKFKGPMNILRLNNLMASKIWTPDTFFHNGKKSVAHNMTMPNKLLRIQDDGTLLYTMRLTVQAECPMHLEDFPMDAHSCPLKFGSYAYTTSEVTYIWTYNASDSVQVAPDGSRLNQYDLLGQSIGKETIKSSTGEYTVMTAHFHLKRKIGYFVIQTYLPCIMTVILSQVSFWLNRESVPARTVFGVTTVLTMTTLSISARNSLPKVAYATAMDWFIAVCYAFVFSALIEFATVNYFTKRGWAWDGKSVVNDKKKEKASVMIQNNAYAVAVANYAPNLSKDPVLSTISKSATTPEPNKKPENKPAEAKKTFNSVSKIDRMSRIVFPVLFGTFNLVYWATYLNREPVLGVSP
As to the kind of experiment: Binding affinity measured using LtK- cell membranes expressing GABA alpha-2-beta-3-gamma-2 receptor.

Assay [7] has as its target T4, GABA-A receptor; alpha-2/beta-3/gamma-2. As to the kind of experiment: Binding affinity for GABA-A alpha-2-beta-3-gamma-2 receptor expressed in L(tk-) cells. It is filed as cell-based. An outline of the steps:
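Competition binding on Ltk- cells expressing human α2β3γ2 GABAA receptors. Cells were scraped into PBS, centrifuged at 3000g and resuspended in phosphate buffer (10 mM KH2PO4, 100 mM KCl, pH 7.4 at 4 °C). Radioligand was [3H]Ro15-1788 at 1–2 nM, with test compound at 10^-9–10^-5 M. Nonspecific binding was defined by 10^-5 M diazepam. Incubation ran 1 h at 4 °C to equilibrium, followed by filtration and scintillation counting.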

For `CCOC(=O)c1[nH]cc2nc3ccc(OC)cc3c-2c1COC`, the Ki in assay [1] is over 10 µM; in assay [3], 0.004 µM; in assay [4], 0.00172 µM; in assay [5], 0.00014 µM; in assay [6], 0.00119 µM. Also, the IC50 in assay [2] was 0.001 µM.
`CCOC(=O)c1ncc2c(c1CC)c1cc(OCc3ccccc3)ccc1n2C` registered an IC50 in assay [2] of over 5 µM.
On the same count and under the same terms, the value for `CCOC(=O)c1cc2c3cc(OCc4ccccc4)ccc3n(C)c2cn1` was over 5 µM; that for `CCCOc1ccc2c(c1)c1c(COC)c(C(=O)OCC)ncc1n2C` was 0.29 µM; that for `CCCOc1[nH]cc2nc3ccc(OCc4ccccc4)cc3c-2c1COC` was 0.0638 µM.
`CCCOc1ccc2[nH]c3cnc(C(=O)OCC)c(COC)c3c2c1`: the Ki came to 1.34 µM in assay [1]; 0.0024 µM in assay [3]; 0.0022 µM in assay [4]; 0.00049 µM in assay [5]; 0.00121 µM in assay [6]. The same molecule came in with an IC50 in assay [2] of 0.0081 µM.
For `CCOc1cc2c(cn1)[nH]c1ccccc12`, the Ki is over 1 µM in assay [1], 0.0251 µM in assay [7], 0.868 µM in assay [3] and 0.00643 µM in assay [5].
Consider `CCCOc1ccc2[nH]c3cnc(C(=O)OC(C)C)c(COC)c3c2c1`, for which the IC50 in assay [2] was determined as 0.0308 µM. In other words, the double-digit nanomolar range.
Regarding `COCc1c(N=C=S)[nH]cc2nc3ccc(OCc4ccccc4)cc3c1-2`, the Ki is over 10 µM in assay [1]; 0.159 µM in assay [3]; 0.0588 µM in assay [4]; 0.025 µM in assay [5]; 0.0826 µM in assay [6]. Further, the IC50 in assay [2] was determined as 0.04 µM.
With `CCCOc1ccc2[nH]c3cnc(OCCC)c(COC)c3c2c1`, the Ki was over 10 µM in assay [1]; 0.332 µM in assay [3]; 0.27 µM in assay [4]; 0.0246 µM in assay [5]; 0.214 µM in assay [6]. In addition, the IC50 in assay [2] is 0.0432 µM.
With `CCCCCCCCOc1ccc2[nH]c3cnc(C(=O)OCC)c(COC)c3c2c1`, the Ki in assay [1] is over 3 µM; in assay [3], over 3 µM; in assay [4] it was over 3 µM; in assay [5], over 1 µM; in assay [6], over 3 µM. This molecule showed an IC50 in assay [2] of 0.33 µM.
Molecule `COCc1c(/N=C(/S)OC)[nH]cc2nc3ccc(OCc4ccccc4)cc3c1-2` had an IC50 in assay [2] of 0.176 µM.
On to `CCCCCCCCOc1ccc2c(c1)c1c(COC)c(C(=O)OCC)ncc1n2C`, for which the Ki in assay [1], in assay [3], in assay [4], in assay [5] and in assay [6] was over 3 µM throughout. The molecule further returned an IC50 in assay [2] of over 1 µM.
Turning to `CCCOc1ccc2[nH]c3cnc(N)c(COC)c3c2c1`, the Ki is over 3 µM in assay [1]; 0.38 µM in assay [3]; 0.7 µM in assay [4]; 0.045 µM in assay [5]; 0.54 µM in assay [6]. The same molecule showed an IC50 in assay [2] of 0.697 µM.
As for `CCCOc1ccc2[nH]c3cnc(N=C=S)c(COC)c3c2c1`, in assay [2], the IC50 is 0.0247 µM.
Take `CCCCCCCCOc1ccc2c(c1)c1c(CC)c(C(=O)OCC)ncc1n2C`: the IC50 in assay [2] was over 1 µM.
The same measure, in the same setting: with `COCc1c(N)[nH]cc2nc3ccc(OCc4ccccc4)cc3c1-2` the figure was 0.271 µM.
Regarding `CCOC(=O)c1[nH]cc2nc3ccc(OCc4cccc5ccccc45)cc3c-2c1CC`, the Ki was over 10 µM in assay [1]; 0.27 µM in assay [3]; 0.3 µM in assay [4]; 0.183 µM in assay [5]; 0.291 µM in assay [6]. Moreover, in assay [2], the IC50 turned out to be 0.0139 µM.
For `CCOC(=O)c1[nH]cc2nc3ccc(OCc4cccc5ccccc45)cc3c-2c1COC`, the Ki in assay [1] is over 1 µM; in assay [3], 0.323 µM; in assay [4] it was 0.293 µM; in assay [5], 0.0154 µM. The molecule further displayed an IC50 in assay [2] of 0.0555 µM.
Turning to `CCOC(=O)c1ncc2c(c1CC)c1cc(OCc3cccc4ccccc34)ccc1n2C`, the IC50 in assay [2] was over 1 µM.
Molecule `CCOC(=O)c1ncc2c(c1COC)c1cc(OCc3cccc4ccccc34)ccc1n2C` displayed an IC50 in assay [2] of 0.73 µM.
As to `COCc1c(C(=O)OC(C)C)ncc2[nH]c3ccc(OCc4ccccc4)cc3c12` [ABECARNIL], the Ki in assay [1] was over 10 µM; in assay [3], 0.006 µM; in assay [4], 0.0075 µM; in assay [5] it was 0.0124 µM; in assay [6], 0.0153 µM.
Turning to `Cc1nnc2ccc(-c3cccc(C(F)(F)F)c3)nn12` [CI-218872], the Ki in assay [1] is over 10 µM; in assay [3] it was 0.561 µM; in assay [4] it was 1.16 µM; in assay [5], 0.057 µM; in assay [6] it was 1.96 µM.
